Reference: PMC11897353 (Scientific Reports, 2025)
pIC50, pKi: −log10 of the molar value. Entries after “also recorded” stand apart in the source; their conditions may differ.

Tests used:
mTOR pathway = mTOR pathway protein phosphorylation by Western blot; assay type: cell-based, human; details: SH-SY5Y, 24 h, vs control; Rapamycin 100 nM
Procedure, shortened: (§1)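 Test compound was diluted in medium from a 5 mM DMSO stock and applied to SH-SY5Y cells for 24 h, after 24 h growth and a PBS wash. Controls were untreated medium and rapamycin. Cells were lysed in RIPA with protease/phosphatase inhibitors and protein measured by BCA. Equal protein was run on 6%/12% SDS-PAGE, then PVDF, 3% BSA block, primary overnight 4 °C, ECL. Densitometry; n≥3, mean ± SEM, one-way ANOVA with Tukey.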

SH-SY5Y cells [1] = experiment: MTT cell viability assay; assay type: cell-based, human; details: SH-SY5Y, 5 µM, 10 µM and 25 µM, 24 h, MTT
Procedure, shortened: (§2)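 SH-SY5Y cells were seeded at 5 × 10³ per well, grown 24 h, then given test compound at 5, 10 or 25 µM for 24 h, in triplicate. A solvent control was included, and 10% SDS added 1 h before the end served as the death control. MTT at 0.5 mg/mL ran 4 h at 37 °C, followed by overnight solubilization in 10% SDS/0.1 M HCl and A570. Results are % MTT reduction versus the negative control (100%); 3 experiments, one-way ANOVA.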

MTT cell viability assay = assay type: cell-based, human; details: human, SH-SY5Y neuroblastoma cells
Procedure, shortened: as §2

LC3 and p62 = experiment: Common autophagy pathway protein levels; assay type: cell-based, human; details: SH-SY5Y, 24 h, vs control; Rapamycin 100 nM
Procedure, shortened: as §1

5-HT6R = 5-HT6R protein levels by Western blot; assay type: cell-based, human; details: SH-SY5Y, 24 h, densitometry vs control; Rapamycin 100 nM
Procedure, shortened: as §1

[2] = Preliminary zebrafish larvae viability assay; details: in vivo, other: larvae exposed to the compound at 2–50 µM
SH-SY5Y cells [3] = experiment: Autophagy induction by LC3 immunofluorescence; assay type: cell-based, human; details: for number of autophagosomes per cell / percentage of cells with autophagosomes (LC3-positive punctate pattern): SH-SY5Y, 25 µM, 24 h, vs control; for capacity to induce autophagy: neuroblastoma SH-SY5Y cell line
Procedure, shortened: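 SH-SY5Y cells were grown on coverslips at 20–40% confluence for 24 h, then given test compound at 25 µM for 24 h. Fixation used 4% paraformaldehyde plus DAPI for 20 min. Cells were permeabilized with 0.1% Triton, blocked in 3% BSA, and stained with anti-LC3A/B (1:400, overnight 4 °C) then Alexa 488 secondary. Images at 20x. Cells with LC3 puncta were counted against DAPI nuclei, and puncta per cell by 3D object counting.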

receptor 5-HT6 = details: reported for the endogenous ligand; cited from earlier work
human 5-HT6 receptors = human 5-HT6 receptors (Homo sapiens, UniProt P50406); experiment: biochemical; assay type: binding
Chain of human 5-HT6 receptors (P50406 whole entry): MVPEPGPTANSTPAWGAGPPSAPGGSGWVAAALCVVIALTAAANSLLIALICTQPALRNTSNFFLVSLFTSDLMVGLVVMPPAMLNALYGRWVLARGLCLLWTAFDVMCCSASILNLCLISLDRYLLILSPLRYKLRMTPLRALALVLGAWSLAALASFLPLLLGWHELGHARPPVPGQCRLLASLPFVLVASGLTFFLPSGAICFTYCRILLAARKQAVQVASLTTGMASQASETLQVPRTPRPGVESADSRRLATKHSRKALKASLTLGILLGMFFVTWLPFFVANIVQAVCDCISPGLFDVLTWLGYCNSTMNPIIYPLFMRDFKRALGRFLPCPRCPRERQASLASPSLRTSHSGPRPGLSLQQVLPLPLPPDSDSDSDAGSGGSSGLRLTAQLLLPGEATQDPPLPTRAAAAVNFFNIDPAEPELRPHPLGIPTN

COc1ccccc1N1CCN(CC(O)c2cn(S(=O)(=O)c3cccc4ccccc34)c3ccccc23)CC1 (stereo not shown) [PUC-10, 2-(4-(2-methoxyphenyl)piperazin-1-yl)-1-(1-(naphthalen-1-ylsulfonyl)-1 H-indol-3-yl)ethan-1-ol]
phosphorylated levels of BECN1 (Ser30) (mTOR pathway): significantly increased
phosphorylated levels of ULK1 (Ser757) (mTOR pathway): significantly decreases
phosphorylated levels of mTOR (Ser2448) (mTOR pathway): significantly decreases
cytotoxicity / cellular viability (in words) (SH-SY5Y cells [1]): do not induce cytotoxicity; also recorded: do not cause toxicity
viability at 24 h, 25 µM (MTT cell viability assay): > 90%
LC3-II/LC3-I ratio (LC3 and p62): significant increase
p62 levels (LC3 and p62): significantly decreased
total LC3-II levels (LC3 and p62): significantly increased
expression levels of 5-HT6R (5-HT6R): increases significantly; also recorded: significantly increased
viability at 48 h [2]: ~85%
number of autophagosomes per cell (SH-SY5Y cells [3]): significant increase
percentage of cells with autophagosomes (LC3-positive punctate pattern) (SH-SY5Y cells [3]): significantly higher percentage
capacity to induce autophagy (SH-SY5Y cells [3]): high capacity to induce autophagy

COc1ccccc1N1CCN(CC(O)c2nn(S(=O)(=O)c3cccc4ccccc34)c3ccccc23)CC1 (stereo not shown) [PUC-55, 2-(4-(2-methoxyphenyl)piperazin-1-yl)-1-(1-(naphthalen-1-ylsulfonyl)-1H-indazol-3-yl)ethan-1-ol]
pIC50 (human 5-HT6 receptors): 7.41
pKi (human 5-HT6 receptors): 7.43
phosphorylated levels of BECN1 (Ser30) (mTOR pathway): significantly increased
phosphorylated levels of ULK1 (Ser757) (mTOR pathway): significantly decreases
phosphorylated levels of mTOR (Ser2448) (mTOR pathway): significantly decreases
cytotoxicity / cellular viability (in words) (SH-SY5Y cells [1]): high cellular viability; also recorded: do not induce cytotoxicity; also recorded: do not cause toxicity
LC3-II/LC3-I ratio (LC3 and p62): significant increase
p62 levels (LC3 and p62): significantly decreased
total LC3-II levels (LC3 and p62): significantly increased
expression levels of 5-HT6R (5-HT6R): increases significantly; also recorded: significantly increased
number of autophagosomes per cell (SH-SY5Y cells [3]): significant increase
percentage of cells with autophagosomes (LC3-positive punctate pattern) (SH-SY5Y cells [3]): significantly higher percentage
capacity to induce autophagy (SH-SY5Y cells [3]): potent autophagy-inducing activity

CO[C@H]1C[C@@H]2CC[C@@H](C)[C@@](O)(O2)C(=O)C(=O)N2CCCC[C@H]2C(=O)O[C@H]([C@H](C)C[C@@H]2CC[C@@H](O)[C@H](OC)C2)CC(=O)[C@H](C)/C=C(\C)[C@@H](O)[C@@H](OC)C(=O)[C@H](C)C[C@H](C)/C=C/C=C/C=C/1C [Rapamycin, reference compound]
phosphorylated levels of BECN1 (Ser30) (mTOR pathway): significantly increased
phosphorylated levels of ULK1 (Ser757) (mTOR pathway): significantly decreases
phosphorylated levels of mTOR (Ser2448) (mTOR pathway): significantly decreases
LC3-II/LC3-I ratio (LC3 and p62): significant increase
p62 levels (LC3 and p62): significantly decreased
total LC3-II levels (LC3 and p62): significantly increased
expression levels of 5-HT6R (5-HT6R): did not modify the expression levels; also recorded: did not produce significant changes
